# Measurements as given in ChEMBL document CHEMBL4177582, “Modifications of flexible nonyl chain and nucleobase head group of (+)-erythro-9-(2's-hydroxy-3's-nonyl)adenine [(+)-EHNA] as adenosine deaminase inhibitors” (Bioorg Med Chem, 2017).
# What was measured:
# Adenosine deaminase = molecular target: T1, Adenosine deaminase (Bos taurus, UniProt P56658); assay: Inhibition of bovine adenosine deaminase pre-incubated for 5 mins before adenosine addition; details: read-out: Ki
# T1 sequence (P56658 whole entry): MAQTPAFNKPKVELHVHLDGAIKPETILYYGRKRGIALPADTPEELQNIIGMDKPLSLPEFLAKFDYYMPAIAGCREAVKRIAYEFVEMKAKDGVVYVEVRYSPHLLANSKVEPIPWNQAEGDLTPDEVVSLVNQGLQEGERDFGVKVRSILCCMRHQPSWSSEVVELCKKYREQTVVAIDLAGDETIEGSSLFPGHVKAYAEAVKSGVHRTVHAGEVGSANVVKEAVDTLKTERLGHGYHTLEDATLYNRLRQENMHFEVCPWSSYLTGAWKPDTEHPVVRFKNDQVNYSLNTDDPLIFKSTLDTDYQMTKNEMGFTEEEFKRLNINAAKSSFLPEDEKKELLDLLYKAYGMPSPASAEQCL
# Rattus norvegicus [1] = assay: Clearance in Wistar rat at 1 mg/kg, iv after 1 hr by LC/MS/MS method; format: ADME, organism-based; details: in vivo, BLD = below limit of detection
# Method in brief: (§1)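 Male Wistar rats were given a single intravenous dose. The vehicle was NMP 10%, PEG-300 15%, and 0.1M ammonium acetate buffer q.s. (pH 3). Plasma concentration–time profiles were used to derive AUC0-t, Vss, clearance (mL/min/kg) and t1/2.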
# [2] = AUC (0 to t) in Wistar rat at 1 mg/kg, iv after 0.25 to 24 hrs by LC/MS/MS method; format: ADME, organism-based; design: dose 1 mg/kg, time 0.25-24 hr, route intravenous; details: in vivo; method in brief: as §1
# Rattus norvegicus [3] = assay: Plasma concentration in Wistar rat at 1 mg/kg, iv after 1 hr by LC/MS/MS method; format: ADME, organism-based; details: in vivo, BLD = below limit of detection; method in brief: as §1
# [4] = Clearance in Wistar rat at 1 mg/kg, iv after 0.25 to 24 hrs by LC/MS/MS method; format: ADME, organism-based; details: in vivo; method in brief: as §1
# [5] = Drug metabolism in human liver microsomes assessed as drug recovery pre-incubated at 37 degC for 5 mins before NADPH addition and measured after 30 mins by LC/MS/MS method; format: ADME, microsome; details: read-out: Drug recovery
# [6] = Drug metabolism in rat liver microsomes assessed as metabolic turnover rate per 0.125 mg/ml protein pre-incubated at 37 degC for 5 mins before NADPH addition and measured after 30 mins by LC/MS/MS method; format: ADME, microsome; details: 0.5 h
# [7] = Drug metabolism in rat liver microsomes assessed as drug recovery pre-incubated at 37 degC for 5 mins measured after 30 mins in absence of NADPH by LC/MS/MS method; format: ADME, microsome; details: read-out: Drug recovery
# [8] = Drug metabolism in human liver microsomes assessed as metabolic turnover rate per 0.125 mg/ml protein pre-incubated at 37 degC for 5 mins before NADPH addition and measured after 30 mins by LC/MS/MS method; format: ADME, microsome; details: 0.5 h
# [9] = Drug metabolism in mouse liver microsomes assessed as metabolic turnover rate per 0.125 mg/ml protein pre-incubated at 37 degC for 5 mins before NADPH addition and measured after 30 mins by LC/MS/MS method; format: ADME, microsome; details: 0.5 h
# [10] = Drug metabolism in human liver microsomes assessed as drug recovery pre-incubated at 37 degC for 5 mins measured after 30 mins in absence of NADPH by LC/MS/MS method; format: ADME, microsome; details: read-out: Drug recovery
# [11] = Half life in human liver microsomes pre-incubated at 37 degC for 5 mins before NADPH addition and measured after 30 mins by LC/MS/MS method; format: ADME, microsome
# [12] = Half life in mouse liver microsomes pre-incubated at 37 degC for 5 mins before NADPH addition and measured after 30 mins by LC/MS/MS method; format: ADME, microsome
# [13] = Half life in rat liver microsomes pre-incubated at 37 degC for 5 mins before NADPH addition and measured after 30 mins by LC/MS/MS method; format: ADME, microsome
# [14] = Drug metabolism in mouse liver microsomes assessed as drug recovery pre-incubated at 37 degC for 5 mins before NADPH addition and measured after 30 mins by LC/MS/MS method; format: ADME, microsome; details: read-out: Drug recovery
# [15] = Drug metabolism in rat liver microsomes assessed as drug recovery pre-incubated at 37 degC for 5 mins before NADPH addition and measured after 30 mins by LC/MS/MS method; format: ADME, microsome; details: read-out: Drug recovery
# [16] = Drug metabolism in mouse liver microsomes assessed as drug recovery pre-incubated at 37 degC for 5 mins measured after 30 mins in absence of NADPH by LC/MS/MS method; format: ADME, microsome; details: read-out: Drug recovery
# [17] = Half life in Wistar rat at 1 mg/kg, iv after 0.25 to 24 hrs by LC/MS/MS method; format: ADME, organism-based; details: in vivo; method in brief: as §1
# [18] = Volume of distribution at steady state in Wistar rat at 1 mg/kg, iv after 0.25 to 24 hrs by LC/MS/MS method; format: ADME, organism-based; details: in vivo, read-out: Vdss; method in brief: as §1
Ki (Adenosine deaminase),CL (Rattus norvegicus [1]),AUC(0-t) [2],Cp (Rattus norvegicus [3]),clearance [4],remaining at 0.5 h [5],Drug metabolism [6],remaining at 0.5 h [7],Drug metabolism [8],Drug metabolism [9],remaining at 0.5 h [10],half-life [11],half-life [12],half-life [13],remaining at 0.5 h [14],remaining at 0.5 h [15],remaining at 0.5 h [16],half-life [17],Vd [18],SMILES
2.2 nM,Bld,0.35 µM·h,Bld,,,,,,,,,,,,,,,,CCCCCC[C@H]([C@H](C)O)n1cnc2c(N)ncnc21 [(+)-EHNA]
5.9 nM,,1.42 µM·h,,33.3 mL/min/kg,79%,0.04 nmol/min/mg,92%,0.06 nmol/min/mg,0.04 nmol/min/mg,94%,> 30 min,> 30 min,> 30 min,89%,87%,93%,56.4 min,2 L/kg,C[C@H](O)[C@@H](CCc1cccc(C(F)(F)F)c1)n1cnc(C(N)=O)c1
